The source of these data is ChEMBL document CHEMBL4616587, “Kolavenic acid analog restores growth in HSET-overproducing fission yeast cells and multipolar mitosis in MDA-MB-231 human cells” (Bioorg Med Chem, 2020).

Test [1] relates to MDA-MB-231. Briefly: Antiproliferative activity against human MDA-MB-231 cells assessed as inhibition of cell viability incubated for 48 hrs by MTT assay. The conditions noted are these: MDA-MB-231, 48 h. In kind it is functional, cell-based. (In general: Tetrazolium assays rely on reduction of a dye to a coloured formazan, in cell work by metabolically active cells.)
Test [2] relates to Schizosaccharomyces pombe. Briefly: Inhibition of HSET in Schizosaccharomyces pombe TY27 overexpressing GFP-HSET assessed as inhibition of HSET overproduction-induced lethal growth defects by measuring growth restoring activity incubated for 3 days by agar plate-based method. The essentials:
(§1)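 Fission yeast TY27: drug-sensitive YA8 background (h+ bfr1::ura4+ pmd1::hisG leu1 ura4) carrying the pREP41-GFP-HSET plasmid, with the pREP41-GFP vector strain TY26 alongside. Simple plate assay on rich YE5S agar plates, read as restoration of growth of the HSET-overproducing cells. Screened set included SCADS Inhibitor Kits and inhibitors aimed at tubulin or Eg5.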

Test [3] relates to Schizosaccharomyces pombe. Briefly: Inhibition of HSET in Schizosaccharomyces pombe TY27 overexpressing GFP-HSET assessed as inhibition of HSET overproduction-induced lethality by measuring cell growth at 3.3 uM incubated for 2 to 3 days (reference value: 5%). The arrangement: scale not given: the % may be the effect or the level left.
Test [4] concerns Schizosaccharomyces pombe. Briefly: Inhibition of HSET in Schizosaccharomyces pombe TY27 overexpressing GFP-HSET assessed as inhibition of HSET overproduction-induced lethality by measuring cell viability at 3.3 uM incubated for 2 to 3 days relative to control.
The subject of test [5] is Schizosaccharomyces pombe. Briefly: Inhibition of HSET in Schizosaccharomyces pombe TY27 overexpressing GFP-HSET assessed as reversion of HSET-induced lethal abnormal monopolar spindle formation to bipolar formation by measuring cells containing monopolar spindles at 0.1 ug/ml incubated for 2 days by wide field inverted epifluorescence microscopic method (reference value: 76%). The arrangement: scale not given: the % may be the effect or the level left.

The subject of test [6] is Schizosaccharomyces pombe. Briefly: Inhibition of HSET in Schizosaccharomyces pombe TY27 overexpressing GFP-HSET assessed as reversion of HSET-induced lethal abnormal monopolar spindle formation to bipolar formation by measuring cells containing monopolar spindles at 1 ug/ml incubated for 2 days by wide field inverted epifluorescence microscopic method (reference value: 76%). The arrangement: scale not given: the % may be the effect or the level left.

Test [7] concerns WI-38. Briefly: Antiproliferative activity against human WI38 cells assessed as inhibition of cell viability incubated for 48 hrs by MTT assay. In kind it is functional, cell-based. The conditions noted are these: WI-38, 48 h.
Test [8] has as its target T1, Kinesin-like protein KIFC1 (Homo sapiens) (UniProt Q9BW19).
T1 sequence (whole entry): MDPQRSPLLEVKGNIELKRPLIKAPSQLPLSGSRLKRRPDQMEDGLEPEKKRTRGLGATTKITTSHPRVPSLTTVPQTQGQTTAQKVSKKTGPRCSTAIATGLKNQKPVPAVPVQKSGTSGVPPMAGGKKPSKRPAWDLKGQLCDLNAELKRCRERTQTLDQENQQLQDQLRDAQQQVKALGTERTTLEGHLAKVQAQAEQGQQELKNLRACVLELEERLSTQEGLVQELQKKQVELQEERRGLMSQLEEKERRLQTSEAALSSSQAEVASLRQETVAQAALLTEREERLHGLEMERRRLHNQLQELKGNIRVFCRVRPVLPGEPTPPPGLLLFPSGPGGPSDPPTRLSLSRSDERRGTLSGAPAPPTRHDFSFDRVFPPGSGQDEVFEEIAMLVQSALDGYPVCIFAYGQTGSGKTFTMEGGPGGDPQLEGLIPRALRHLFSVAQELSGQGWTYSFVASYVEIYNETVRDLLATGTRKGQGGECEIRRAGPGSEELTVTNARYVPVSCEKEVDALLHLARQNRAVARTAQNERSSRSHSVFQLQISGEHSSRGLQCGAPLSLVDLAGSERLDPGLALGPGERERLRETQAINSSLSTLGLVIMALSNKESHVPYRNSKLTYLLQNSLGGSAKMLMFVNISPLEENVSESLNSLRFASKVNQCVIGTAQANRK
Briefly: Inhibition of HSET in human MDA-MB-231 cells overexpressing HSET and possessing supernumerary centrosomes assessed as inhibition of centrosome clustering by measuring increase in multipolar spindle formation at 250 uM incubated for 24 hrs by Hoechst 33342 staining based fluorescence microscopic method. In kind it is cell-based.

The subject of test [9] is Schizosaccharomyces pombe. Briefly: Inhibition of HSET in Schizosaccharomyces pombe TY27 overexpressing GFP-HSET assessed as inhibition of HSET overproduction-induced lethality by measuring increase in cell viability at 3.3 uM incubated for 2 to 3 days relative to control.
In test [10] the test system is Schizosaccharomyces pombe. Briefly: Inhibition of Eg5 in Schizosaccharomyces pombe TY27 overexpressing GFP-HSET assessed as growth restoring activity incubated for 3 days by agar plate-based method. The essentials:
as §1

For test [11], the system named is Schizosaccharomyces pombe. Briefly: Inhibition of HSET in Schizosaccharomyces pombe TY27 overexpressing GFP-HSET assessed as inhibition of HSET overproduction-induced lethal growth defects by measuring growth restoring activity at 6.25 to 50 ug/spot incubated for 3 days by agar plate-based method. The essentials:
as §1

Test [12] deals with Schizosaccharomyces pombe. Briefly: Inhibition of HSET in Schizosaccharomyces pombe TY27 overexpressing GFP-HSET assessed as inhibition of HSET overproduction-induced lethality by measuring cell growth at 2.8 uM incubated for 2 to 3 days (reference value: 6%). The arrangement: scale not given: the % may be the effect or the level left.
Test [13] relates to Schizosaccharomyces pombe. Briefly: Inhibition of HSET in Schizosaccharomyces pombe TY27 overexpressing GFP-HSET assessed as inhibition of HSET overproduction-induced lethality by measuring cell viability at 2.8 uM incubated for 2 to 3 days relative to control.
Test [14] relates to Schizosaccharomyces pombe. Briefly: Inhibition of HSET in Schizosaccharomyces pombe TY27 overexpressing GFP-HSET assessed as inhibition of HSET overproduction-induced lethality by measuring increase in cell viability at 2.8 uM incubated for 2 to 3 days relative to control.
Test [15] relates to Schizosaccharomyces pombe. Briefly: Inhibition of HSET in Schizosaccharomyces pombe TY27 overexpressing GFP-HSET assessed as inhibition of HSET overproduction-induced lethal growth defects by measuring growth restoring activity at 25 ng/spot incubated for 3 days by agar plate-based method. The essentials: as §1
Test [16] deals with Schizosaccharomyces pombe. Briefly: Inhibition of HSET in Schizosaccharomyces pombe TY27 overexpressing GFP-HSET assessed as inhibition of HSET overproduction-induced lethality by measuring cell growth at 0.25 uM incubated for 2 to 3 days (reference value: 8%). The arrangement: scale not given: the % may be the effect or the level left.
Test [17] deals with Schizosaccharomyces pombe. Briefly: Inhibition of HSET in Schizosaccharomyces pombe TY27 overexpressing GFP-HSET assessed as inhibition of HSET overproduction-induced lethality by measuring cell viability at 0.25 uM incubated for 2 to 3 days relative to control.
Test [18] has as its system Schizosaccharomyces pombe. Briefly: Inhibition of HSET in Schizosaccharomyces pombe TY27 overexpressing GFP-HSET assessed as reversion of HSET-induced lethal abnormal monopolar spindle formation to bipolar formation by measuring cells containing monopolar spindles at 0.01 ug/ml incubated for 2 days by wide field inverted epifluorescence microscopic method (reference value: 76%). Also noted: scale not given: the % may be the effect or the level left.

Test [19] concerns the target T1, Kinesin-like protein KIFC1 (Homo sapiens). Briefly: Inhibition of HSET in human MDA-MB-231 cells overexpressing HSET and possessing supernumerary centrosomes assessed as inhibition of centrosome clustering by measuring bipolar spindle formation at 20 uM incubated for 24 hrs by Hoechst 33342 staining based fluorescence microscopic method relative to control. In kind it is cell-based. Also noted: scale not given: the % may be the effect or the level left.

For test [20] the target is unchanged. Briefly: Inhibition of HSET in human MDA-MB-231 cells overexpressing HSET and possessing supernumerary centrosomes assessed as inhibition of centrosome clustering by measuring bipolar spindle formation at 40 uM incubated for 24 hrs by Hoechst 33342 staining based fluorescence microscopic method relative to control. The arrangement: scale not given: the % may be the effect or the level left. In kind it is cell-based.

For test [21] the target is unchanged. Briefly: Inhibition of HSET in human MDA-MB-231 cells overexpressing HSET and possessing supernumerary centrosomes assessed as inhibition of centrosome clustering by measuring increase in multipolar spindle formation at 20 uM incubated for 24 hrs by Hoechst 33342 staining based fluorescence microscopic method relative to control. In kind it is cell-based. Also noted: scale not given: the % may be the effect or the level left.

The target is the same in test [22]. Briefly: Inhibition of HSET in human MDA-MB-231 cells overexpressing HSET and possessing supernumerary centrosomes assessed as inhibition of centrosome clustering by measuring increase in multipolar spindle formation at 40 uM incubated for 24 hrs by Hoechst 33342 staining based fluorescence microscopic method relative to control. The arrangement: scale not given: the % may be the effect or the level left. The class given is cell-based.

For test [23] the target is unchanged. Briefly: Inhibition of HSET in human MDA-MB-231 cells overexpressing HSET and possessing supernumerary centrosomes assessed as inhibition of centrosome clustering by measuring increase in multipolar spindle formation incubated for 24 hrs by Hoechst 33342 staining based fluorescence microscopic method. The class given is cell-based.
Test [24] has as its system Schizosaccharomyces pombe. Briefly: Inhibition of HSET in Schizosaccharomyces pombe TY27 overexpressing GFP-HSET assessed as inhibition of HSET overproduction-induced lethality by measuring increase in cell viability at 0.25 uM incubated for 2 to 3 days relative to control.
The test system of test [25] is Schizosaccharomyces pombe. Briefly: Inhibition of tubulin in Schizosaccharomyces pombe TY27 overexpressing GFP-HSET assessed as growth restoring activity incubated for 3 days by agar plate-based method. The essentials:
as §1

Calls of active or inactive are those of the source. No cut-off for these calls is given here.

In general, IC50 refers to the midpoint of a concentration-inhibition curve. On to `COc1cccc2c1C(=O)c1c(O)c3c(c(O)c1C2=O)C[C@@](O)(C(=O)CO)C[C@@H]3O[C@H]1C[C@H](N)[C@H](O)[C@H](C)O1` [DOXORUBICIN], for which the IC50 in test [1] worked out at 4.4 µM.
Take `CC1=CCC[C@@H]2[C@@](C)(CC/C(C)=C/C(=O)O)[C@H](C)CC[C@@]12C` [KOLAVENIC ACID]: the “growth restoration (qualitative)” value in [2] is “Dose-dependent effect”. The Activity in [3] was 8%; in test [4], 59%; in [5], 50%; in test [6], 7%. For the same compound, the results for the IC50 in test [1] and in [7] were 272 µM and 265 µM, respectively. The inhibition result in test [8] is “inactive”. Moreover, the fold change (FC) in test [9] is above 2.
`CCOC(=O)C1=C(C)NC(=S)NC1c1cccc(O)c1` (centres undefined): the inhibition entry in [10] was “inactive”.
In the case of `CC(=O)O[C@@H]1C[C@@]2(C)C(C)=CCC[C@@H]2[C@@](C)(CC/C(C)=C/C(=O)O)[C@@H]1C`, the “growth restoration (qualitative)” value in test [2] is “Dose-dependent effect”. Further, the inhibition entry in test [11] and in [8] was “inactive” throughout. Moreover, the Activity in test [12] worked out at 8%; in [13], 81%; in test [5] it was 49%; in [6] it was 11%. Moreover, the IC50 in [1] came out at 261 µM; in [7] it was 265 µM. Besides, the fold change (FC) in test [14] is above 2.
Turning to `C/C=C(\C)C(=O)O[C@@H]1C[C@@H](C)[C@@](C)(CC/C(C)=C/C(=O)O)[C@@H]2CCC=C(C)[C@]12C`, in test [2], the “growth restoration (qualitative)” value was “Dose-dependent effect”. The inhibition result in [15] is “inactive”. Moreover, the Activity in test [16] stood at 13%; in [17], 89%; in test [18] it was 53%; in test [5], 12%; in test [19], 49%; in [20], 23%. For the same compound, the Activity in test [21] amounted to 44%; in test [22], 77%. For the same compound, the values for the IC50 in [1] and in test [7] were 81.9 µM and 100 µM, respectively. In addition, the inhibition result in test [23] was “Dose-dependent effect”. The fold change (FC) in [24] is above 2.
On to `CC[C@]1(O)C[C@H]2CN(CCc3c([nH]c4ccccc34)[C@@](C(=O)OC)(c3cc4c(cc3OC)N(C)[C@H]3[C@@](O)(C(=O)OC)[C@H](OC(C)=O)[C@]5(CC)C=CCN6CC[C@]43[C@@H]65)C2)C1`, for which the inhibition result in test [25] is “inactive”.
Same read-out and setting: as for `COC(=O)Nc1nc2cc(C(=O)c3cccs3)ccc2[nH]1`, the entry is “inactive”.
Turning to `CCCc1cc(C(=O)N[C@H](Cc2ccc(-c3cccc(OC(F)(F)F)c3)nc2)C(=O)N[C@@H]2CCNC2)sc1C`, the “growth restoration (qualitative)” value in test [2] was “Dose-dependent effect”.
Take `CC(=O)O[C@H]1C(=O)[C@@]2(C)[C@H]([C@H](OC(=O)c3ccccc3)[C@]3(O)C[C@H](OC(=O)[C@H](O)[C@@H](NC(=O)c4ccccc4)c4ccccc4)C(C)=C1C3(C)C)[C@]1(OC(C)=O)CO[C@@H]1C[C@@H]2O`: in [25], the inhibition result is “inactive”.
